The results in this text go back to ChEMBL document CHEMBL3853360, “Combined Interactions with I1-, I2-Imidazoline Binding Sites and α2-Adrenoceptors To Manage Opioid Addiction” (ACS Med Chem Lett, 2016).

Assay [1] in a line: Displacement of [3H]-2-BFI from I2 receptor imidazoline binding site in Sprague-Dawley rat brain membranes after 30 mins by liquid scintillation counting. The format is cell membranes, Membrane. Summed up:
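Radioligand competition binding with pKi determined by displacement. I1 sites: [125I]-p-iodoclonidine on rat kidney membranes. I2 sites: [3H]-2-BFI on rat brain membranes. α2-ARs: [3H]-RX821002 on rat brain membranes.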
Background: In a radioligand displacement assay an active substance lowers the binding of a labelled ligand.

In assay [2] the target is T1, Alpha-2B adrenergic receptor (Homo sapiens, UniProt P18089).
T1 sequence (P18089 whole entry): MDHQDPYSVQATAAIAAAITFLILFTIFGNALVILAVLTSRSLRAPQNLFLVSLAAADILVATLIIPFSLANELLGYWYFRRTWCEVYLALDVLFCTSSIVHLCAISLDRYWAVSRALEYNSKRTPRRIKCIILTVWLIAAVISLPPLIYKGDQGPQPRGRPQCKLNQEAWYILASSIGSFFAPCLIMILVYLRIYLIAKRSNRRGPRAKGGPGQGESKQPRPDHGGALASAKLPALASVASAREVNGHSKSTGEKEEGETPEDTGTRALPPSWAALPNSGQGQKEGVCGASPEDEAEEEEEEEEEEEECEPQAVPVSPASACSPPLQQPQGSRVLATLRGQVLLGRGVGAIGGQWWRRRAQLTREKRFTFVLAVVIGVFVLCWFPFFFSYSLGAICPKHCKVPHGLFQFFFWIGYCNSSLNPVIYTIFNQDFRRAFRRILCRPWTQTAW
Description: Agonist activity at human alpha2b-AR expressed in CHO cells assessed as rate of acidification after 240 mins by cytosensor microphysiometric analysis. In kind it is cell-based. Summed up:
(§1)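 Functional assay in CHO cells stably expressing a single human α2-AR subtype (α2A, α2B or α2C), read on a Cytosensor microphysiometer. Outputs are pEC50, intrinsic activity and, for antagonism, pKb. Intrinsic activity is expressed as a fraction of the full agonist (−)-noradrenaline, set at 1. Values are mean ± SEM of 3–5 separate experiments.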

Assay [3] concerns the target T2, Alpha-2B adrenergic receptor (Homo sapiens) (UniProt P18089).
T2 sequence (whole entry): T1 sequence (P18089 whole entry)
The experiment in a line: Agonist activity at human alpha2b-AR expressed in CHO cells assessed as rate of acidification after 240 mins by cytosensor microphysiometric analysis relative to (-)-noradrenaline. In kind it is cell-based. An outline of the steps: as §1

The target of assay [4] is T3, Alpha-2C adrenergic receptor (Homo sapiens) (UniProt P18825).
T3 sequence (whole entry): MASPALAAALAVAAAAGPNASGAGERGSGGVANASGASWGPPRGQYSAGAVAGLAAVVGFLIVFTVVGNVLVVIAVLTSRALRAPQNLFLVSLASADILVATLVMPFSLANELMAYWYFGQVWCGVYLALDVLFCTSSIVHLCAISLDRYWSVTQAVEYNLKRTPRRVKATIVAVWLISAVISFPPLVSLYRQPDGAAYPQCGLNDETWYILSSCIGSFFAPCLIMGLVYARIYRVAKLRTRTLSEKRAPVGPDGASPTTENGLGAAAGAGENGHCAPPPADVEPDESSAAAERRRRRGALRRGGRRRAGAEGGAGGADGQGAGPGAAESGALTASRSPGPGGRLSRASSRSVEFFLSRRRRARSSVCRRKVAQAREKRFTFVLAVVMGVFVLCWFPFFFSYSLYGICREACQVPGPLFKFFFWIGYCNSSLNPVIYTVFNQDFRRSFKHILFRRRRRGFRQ
The experiment in a line: Agonist activity at human alpha2c-AR expressed in CHO cells assessed as rate of acidification after 240 mins by cytosensor microphysiometric analysis relative to (-)-noradrenaline. The format is cell-based. Summed up: as §1

A short description of assay [5]: Reduction in morphine dependence expression in CD1 mouse assessed as inhibition of naloxone-precipitated jumping at 5 mg/kg, ip administered acutely 15 mins prior to naloxone challenge relative to control. In kind it is functional, organism-based.
The nature of assay [6]: Reduction in morphine dependence expression in CD1 mouse assessed as inhibition of naloxone-precipitated forepaw tremor frequency at 10 mg/kg, ip administered acutely 15 mins prior to naloxone challenge relative to control. The format is functional, organism-based.
In another assay the test system is Mus musculus. The experiment in a line: Reduction in morphine dependence acquisition in CD1 mouse assessed as inhibition of naloxone-precipitated teeth chattering frequency at 5 to 10 mg/kg, ip administered 15 mins prior to each morphine challenge relative to control. The format is functional. An outline of the steps:
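Mice received i.p. test compound (5 or 10 mg/kg) 15 min before each of repeated morphine injections, with vehicle and morphine-only controls. Withdrawal was then precipitated with naloxone. Jumping frequency and somatic signs (rearing, forepaw tremor, teeth chattering; summed frequency) were scored and compared with the morphine group. Data are mean ± SEM of 6–10 animals.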

A word on the pKi: it is the negative decadic logarithm of the Ki, by convention in mol/L. Low values mean a high Ki, high ones a low Ki. As usually defined, the EC50 is the concentration at which the effect is half-maximal. Usually inhibition stands for the change of the read-out against control, counted positive when it falls. The molecule `Cc1ccccc1NCC1=NCCN1` showed a pKi in assay [1] of 8.06. In assay [2], the EC50 is 3.16 µM. In addition, the Intrinsic activity in assay [3] amounted to 0.4; in assay [4], 0.8. Moreover, the inhibition in assay [5] worked out at 96%; in assay [6] it was 93%. The “inhibition (INH)” value in the assay with Mus musculus came to 80%.
